ChEMBL document CHEMBL3351942, “Rexinoids isolated from Sophora tonkinensis with a gene expression profile distinct from the synthetic rexinoid bexarotene” (J Nat Prod, 2014)
Activity calls are given as the source filed them. No cut-off for these calls is given here.

Key:
[1] = target: T1, Oxysterols receptor LXR-alpha (Homo sapiens) (UniProt Q13133); assay: Activation of human LXR-alpha expressed in HEK293 cells coexpressing with pGL4.1-DR4-Luc after 24 hrs by luciferase reporter gene assay; assay type: cell-based
T1 sequence (whole entry): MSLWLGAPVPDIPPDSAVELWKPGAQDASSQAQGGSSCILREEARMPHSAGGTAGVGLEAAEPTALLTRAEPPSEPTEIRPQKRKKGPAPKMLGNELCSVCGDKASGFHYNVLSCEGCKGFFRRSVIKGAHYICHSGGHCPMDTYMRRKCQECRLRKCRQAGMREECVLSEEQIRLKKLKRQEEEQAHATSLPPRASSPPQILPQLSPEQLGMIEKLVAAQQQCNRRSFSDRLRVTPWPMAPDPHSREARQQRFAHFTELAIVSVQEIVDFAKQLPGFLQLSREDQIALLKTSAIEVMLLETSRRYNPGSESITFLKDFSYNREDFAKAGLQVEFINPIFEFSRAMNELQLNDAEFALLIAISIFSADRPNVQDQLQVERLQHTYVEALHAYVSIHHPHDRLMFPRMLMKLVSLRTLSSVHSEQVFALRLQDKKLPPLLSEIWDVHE

Homo sapiens = species on record: Homo sapiens; assay: Activation of RXR/VDR heterodimer in human hepatoma cells assessed as increase in CYP24A1 mRNA level at 10 uM in presence of VDR agonist calcitriol by quantitative RT-PCR analysis; assay type: cell-based
How it was run: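 HLE hepatoma cells treated 24 h with or without VD3 (0.1 μM); CYP24A1 mRNA by SYBR green qRT-PCR normalized to β-actin (delta-delta Ct), fold over vehicle; means ± SD of three determinants, representative of three experiments.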

3T3-L1 = assay: Activation of PPARgamma/RXR heterodimer in mouse 3T3-L1 cell assessed as induction of adipogenesis at 10 uM after 6 days by Oil red O-staining; assay type: cell-based
How it was run: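 3T3-L1 cells grown to confluence, 2 days later induced 48 h with 10% FBS, 5 μg/mL insulin, 0.25 μM dexamethasone, 0.5 mM IBMX, then 48 h insulin-only medium; compounds in DMSO added to postdifferentiation medium for 4 days. Formalin-fixed (10%, 1 h, RT), stained with Oil red O, washed, visualized.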

C2C12 = assay: Induction of HMOX-1 mRNA level in mouse C2C12 cells at 10 uM after 24 hrs by quantitative RT-PCR analysis; assay type: functional, cell-based
How it was run: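 C2C12 myoblasts were differentiated in 2% horse serum, with medium changed every other day for 5 days. The myotubes were then exposed to compound at 10 μM for 24 h. mRNA was measured by SYBR green qRT-PCR from 0.5 μg total RNA, normalized to β-actin (ΔΔCt), and expressed as fold of vehicle. Four determinants, representative of two experiments.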

[2] = target: T2, Peroxisome proliferator-activated receptor delta (Mus musculus) (UniProt P35396); assay: Activation of PPARdelta in mouse C2C12 cells assessed as induction of ANGPTL4 mRNA expression at 10 uM after 24 hrs by quantitative RT-PCR analysis; assay type: cell-based
T2 sequence (whole entry): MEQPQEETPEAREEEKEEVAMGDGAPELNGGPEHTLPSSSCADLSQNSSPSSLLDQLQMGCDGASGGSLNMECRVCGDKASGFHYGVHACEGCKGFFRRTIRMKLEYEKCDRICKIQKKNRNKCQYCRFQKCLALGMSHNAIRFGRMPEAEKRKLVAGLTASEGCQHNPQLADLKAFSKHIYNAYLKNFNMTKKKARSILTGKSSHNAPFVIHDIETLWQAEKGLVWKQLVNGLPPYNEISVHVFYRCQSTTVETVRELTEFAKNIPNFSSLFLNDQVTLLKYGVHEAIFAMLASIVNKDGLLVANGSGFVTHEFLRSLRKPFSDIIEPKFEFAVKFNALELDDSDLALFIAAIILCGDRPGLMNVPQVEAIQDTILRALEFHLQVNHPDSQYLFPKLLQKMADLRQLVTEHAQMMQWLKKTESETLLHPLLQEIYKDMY
How it was run: (§1)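 Differentiated C2C12 myotubes (2% horse serum, 5 days) exposed 24 h with or without PPARδ agonist GW501516 (1 μM). mRNA quantified by SYBR green real-time RT-PCR, normalized to β-actin by delta-delta Ct, and expressed as fold induction vs vehicle; means ± SD of four determinants from one of two independent experiments; one-way ANOVA with Bonferroni.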

[3] = target: T2, Peroxisome proliferator-activated receptor delta (Mus musculus); assay: Activation of PPARdelta in mouse C2C12 cells assessed as induction of CPT1A mRNA expression at 10 uM after 24 hrs by quantitative RT-PCR analysis; assay type: cell-based; how it was run: as §1
[4] = target: T2, Peroxisome proliferator-activated receptor delta (Mus musculus); assay: Activation of PPARdelta in mouse C2C12 cells assessed as induction of FABP3 mRNA expression at 10 uM after 24 hrs by quantitative RT-PCR analysis; assay type: cell-based; how it was run: as §1
[5] = target: T3, Peroxisome proliferator-activated receptor gamma (Homo sapiens) (UniProt P37231); assay: Activation of PPARgamma (unknown origin) by receptor-CBP cofactor complex formation assay
T3 sequence (whole entry): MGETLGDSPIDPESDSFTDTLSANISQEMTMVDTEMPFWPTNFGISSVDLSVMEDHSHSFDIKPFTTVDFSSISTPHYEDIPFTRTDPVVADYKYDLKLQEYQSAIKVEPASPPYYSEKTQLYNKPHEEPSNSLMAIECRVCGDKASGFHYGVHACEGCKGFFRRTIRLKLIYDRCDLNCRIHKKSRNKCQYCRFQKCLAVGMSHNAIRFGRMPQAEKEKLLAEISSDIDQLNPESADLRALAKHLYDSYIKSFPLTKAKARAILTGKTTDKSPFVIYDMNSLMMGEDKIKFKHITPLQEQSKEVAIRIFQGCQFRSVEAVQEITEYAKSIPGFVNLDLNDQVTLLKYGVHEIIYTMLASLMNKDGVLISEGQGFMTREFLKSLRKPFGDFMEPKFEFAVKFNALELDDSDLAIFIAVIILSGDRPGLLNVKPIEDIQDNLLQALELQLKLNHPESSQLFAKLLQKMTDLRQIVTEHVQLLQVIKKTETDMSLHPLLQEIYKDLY
How it was run: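 Cell-free cofactor recruitment ELISA: ligand-dependent binding of PPAR isotypes to CBP, detected by HRP-conjugated anti-PPAR antibody at OD450. Full agonists GW7647 (α), GW1929 (γ), GW501516 (δ) define 100%, vehicle 0%; efficacy as maximum B/Bmax% and potency as EC50.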

RAW264.7 = assay: Activation of RXR/LXR heterodimer in mouse RAW264.7 cells assessed as increase in ABCA1 protein level at 10 uM after 24 hrs in presence of T0901317 by Western blotting analysis; assay type: cell-based
[6] = Activation of LXR in mouse C2C12 cells assessed as induction of FAS mRNA expression at 10 uM after 24 hrs by quantitative RT-PCR analysis; assay type: cell-based
How it was run: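 C2C12 myoblasts grown in DMEM/10% FBS, differentiated at confluence in 2% horse serum, medium changed every other day for 5 days; myotubes treated 24 h with or without T0901317 (1 μM). Total RNA, DNase-treated, oligo(dT) RT from 0.5 μg, SYBR green qPCR; normalized to β-actin (delta-delta Ct), fold over vehicle; mean ± SD of four determinants, one of two experiments.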

Activity [1]: inactive | Activity [2]: Active | Activity [3]: Active | Activity [4]: Active | Activity [5]: inactive
SMILES: CC(C)=CCc1cc([C@@H]2CC(=O)c3ccc(O)c(CC=C(C)C)c3O2)cc2c1OC(C(C)(C)O)C2 (stereo not given in full)
Activity (Homo sapiens): inactive | Activity (3T3-L1): Active | Activity (C2C12): Active | Activity (RAW264.7): Active | Activity [6]: inactive
